MrgX1 ag = activates human MrgX1 receptor signaling; Q96LB2; MrgX1-HEK293 cells, Fluo-4 calcium fluorescence, agonist mode; hits give high values; B-score at 10 µM; actives 0.44% (n = 310,000);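 active = calcium response B-score plate-corrected fluorescence ratio at least 3 library SD, with starting fluorescence B-score inside 5 SD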
Target sequence (Q96LB2 whole entry, looked up): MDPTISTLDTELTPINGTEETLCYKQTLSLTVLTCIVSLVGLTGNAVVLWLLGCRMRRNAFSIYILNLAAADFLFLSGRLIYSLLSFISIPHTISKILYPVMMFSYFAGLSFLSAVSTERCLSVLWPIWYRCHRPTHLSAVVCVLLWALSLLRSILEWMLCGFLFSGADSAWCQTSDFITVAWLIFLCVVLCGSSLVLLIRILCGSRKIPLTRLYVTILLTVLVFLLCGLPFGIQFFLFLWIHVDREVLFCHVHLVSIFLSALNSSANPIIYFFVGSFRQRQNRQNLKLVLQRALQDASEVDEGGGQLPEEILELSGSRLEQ
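Assay system: stable human MrgX1 HEK293 cell line. Quantity: 15,000 cells per well. Schedule: cells plated overnight, dye loaded 0.5 h 37 °C, 0.5 h room temperature. Detection: Fluo-4 NW calcium-flux fluorescence, kinetic read. Read-out basis: peak-minus-minimum fluorescence over baseline, converted to B scores. Control set: positive and negative control wells on each plate.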
RGS4 inh = inhibitors of human RGS4. AID 463165. P49798. B-score at 10 µM. HEK293 M3R/RGS4 inducible, Fluo-4 calcium flux; hits give high values; triggered by carbachol at its EC20. actives 0.45% (n = 310,000);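 active = B-score, a plate-corrected calcium signal, over three deviations above library mean, with baseline fluorescence within five deviations of library mean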;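 also: RGS4 expression induced by doxycycline in cells with stable M3 receptor; B-score is computed from the integrated fluorescence ratio over baseline after carbachol; higher B-score means a larger calcium signal and so more RGS4 inhibition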
Target sequence (P49798 whole entry, looked up): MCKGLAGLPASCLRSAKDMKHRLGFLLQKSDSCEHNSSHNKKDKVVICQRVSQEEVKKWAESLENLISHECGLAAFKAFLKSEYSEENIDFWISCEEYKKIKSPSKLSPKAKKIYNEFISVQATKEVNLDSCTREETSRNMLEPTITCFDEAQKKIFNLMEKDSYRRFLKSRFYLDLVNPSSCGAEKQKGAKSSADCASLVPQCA
MrgX1 antagonist = antagonists of human MrgX1 receptor; Q96LB2; MRGX1-HEK293 calcium flux, Fluo-4, BAM8-22 antagonism; hits give low values; B-score at 10 µM; actives 1.3% (n = 310,000); AID 588676;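 active = calcium-response B-score plate-corrected more than 3 library SD below zero, starting fluorescence within 5 deviations, no agonist response on first addition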;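 also: peak minus trough fluorescence over baseline after final BAM8-22 challenge near maximal dose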
MrgX1 allo act = human MrgX1 positive allosteric modulation, primary screen. Q96LB2. MrgX1-HEK293, Fluo-4 calcium flux, FDSS; hits give high values. B-score at 10 µM. actives 0.63% (n = 310,000);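 active = plate-corrected calcium response at least 3 library SD above typical, normal starting fluorescence, not activating the receptor alone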;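 also: compound read alongside a low EC10 to EC30 dose of BAM8-22 agonist; peak minus trough fluorescence over baseline measured at the second addition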
RGS4 pot = potentiators or activators of RGS4; B-score at 10 µM; actives 0.92% (n = 310,000); HEK293 M3R/inducible RGS4, carbachol calcium flux Fluo4; hits give low values;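 active = B-score of the integrated calcium signal more than 4 SD below the library mean, with starting fluorescence not abnormally high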;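 also: negative B-score means reduced calcium response which marks RGS4 activation or potentiation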
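Assay system: Inducible-RGS4 HEK293 cells carrying M3 receptor | Schedule: Compound preincubation 20 min at room temperature before agonist | Signal: Kinetic calcium fluorescence imaging with Fluo4-AM dye, 2 µM | Read-out basis: B score from integrated fluorescence ratio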
MrgX1 allo conf = human MrgX1 positive allosteric modulation, re-confirmation. shares compounds with MrgX1 allo act. MrgX1-HEK293, Fluo-4 calcium fluorescence, FDSS. activation (ratio percentage), % at 10 µM. actives 13% (n = 1,200);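 active = ratio at least 3 SD above the weak peptide control, stable starting fluorescence, no direct agonism earlier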;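 also: compound followed by low BAM8-22 agonist challenge near EC20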
HEK293 Ca flux = counter-screen for MrgX1 antagonists: effect in parental HEK293 cells | shares compounds with MrgX1 antagonist | Fluo-4 calcium fluorescence, FDSS | fluorescence ratio F(max-min)/F0 at 10 µM | actives 2% (n = 4,000) | AID 624111;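 active = duplicate-averaged calcium fluorescence ratio at least three times the standard deviation of buffer wells, a nonspecific response in parental cells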
HEK293 Ca counter = counter-screen for MrgX1 allosteric activators: effect in parental HEK293 cells | shares compounds with MrgX1 antagonist | parental HEK293 calcium flux, Fluo-4 fluorescence ratio; hits give high values | fluorescence ratio F(max-min)/F0 at 10 µM | actives 0.4% (n = 4,000) | AID 624114;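 active = calcium fluorescence ratio, averaged over duplicates, at least 3 SD of the buffer-well ratio, meaning a nonspecific response in receptor-free cells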;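 also: untransfected parental HEK293 lacking MrgX1 used as counterscreen for MrgX1 allosteric activators; fluorescence change taken during the second addition on a kinetic imager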
HEK293 Ca cntr2 = MrgX1 activator counter-screen hit in parental HEK293 cells; fluorescence ratio F(max-min)/F0 at 10 µM; Fluo-4 calcium fluorescence (FDSS); hits give high values; shares compounds with MrgX1 antagonist; actives 8.7% (n = 4,000);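 active = calcium fluorescence ratio at least three times the spread of buffer wells, meaning a non-specific response in parental cells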
* marks the source's active call; other numbers are inactive results; i = inactive; nt = no result given. Rows were chosen to be rich in hits. Some 3.5% of all compounds tested hit in one or more screens of this group.

SMILES	MrgX1 ag	RGS4 inh	MrgX1 antagonist	MrgX1 allo act	RGS4 pot	MrgX1 allo conf	HEK293 Ca flux	HEK293 Ca counter	HEK293 Ca cntr2
CN(C)C(=O)COc1ncnc2scc(-c3ccc(F)cc3)c12	i	i	i	8.2*	i	35%*	i	i	i
CCC1(C)Cc2ccccc2-c2nc(NCCO)n(-c3ccccc3)c(=O)c21 (stereo not drawn)	i	i	i	7.7*	i	i	i	i	i
COc1cc2c(cc1OC)C1(Nc3c-2c(C)nn3-c2ccccc2)C(=O)Nc2ccccc21 (stereo not drawn)	i	nt	i	6.7*	nt	i	i	i	i
CCOC(=O)c1c(-c2ccccc2)oc2ccc(OC(C)C(=O)O)cc12 (stereo not drawn)	i	i	i	7.7*	i	i	i	i	i
N#C/C(=C\C=C\c1ccccc1[N+](=O)[O-])C(=O)NCc1ccccc1	i	i	i	i	i	nt	nt	nt	nt
O=C(c1cc(COc2c(F)cccc2F)on1)N1CCC(c2ccccc2Cl)C1 (stereo not drawn)	i	i	i	i	i	nt	nt	nt	nt
Cc1ccc(S(=O)(=O)Nc2ccncc2)c(C)c1N(C)S(=O)(=O)c1ccc(Cl)cc1	i	i	i	i	i	nt	nt	nt	nt
CCOC(=O)c1c(CN(CC)CC)n(C)c2cc(Br)c(O)cc12	i	i	i	6.9*	i	i	i	i	i
COc1ccc(OC)c(S(=O)(=O)NC2CCCCNC2=O)c1 (stereo not drawn)	i	i	i	i	i	nt	nt	nt	nt
CC(=O)c1sc(N2CCOCC2)nc1-c1ccccc1	i	i	i	12*	i	i	i	i	i
COc1ccc(NC(=O)c2csc3c2CCCCC3)c(OC)c1	i	i	i	19*	i	i	i	i	i
COc1ccc2nc(NC(=O)c3ccccc3O)sc2c1	i	i	i	i	i	nt	nt	nt	nt
Cc1ccc(-n2c(COc3ccccc3)n[nH]c2=S)cc1	i	i	i	8*	i	i	i	i	i
CCOC(=O)c1c(-c2ccc(F)cc2)csc1NC(=O)C1CCCO1 (stereo not drawn)	i	i	i	11*	i	i	i	i	i
O=C(Nc1nc(-c2cccs2)c(C(=O)C(F)(F)F)s1)c1ccco1	i	i	i	7.6*	i	i	i	i	i
CCOc1ccc(-c2c(C(=O)N/N=C/c3sccc3C)nnn2-c2nonc2N)cc1	i	i	i	i	i	nt	nt	nt	nt
CSc1nsc2nc(=O)c(/C=C3\C=Nc4ccccc43)c(N)n12	i	i	i	57*	i	15%*	i	i	i
CC(C)Nc1nc(NC(C)(C)C)nc(Oc2ccc(=O)n(C)n2)n1	i	i	i	28*	i	i	i	i	i
Cc1cc(C(=O)N/N=C/C=C/c2ccc([N+](=O)[O-])cc2)n[nH]1	i	i	i	i	i	nt	nt	nt	nt
COc1ccc(OC)c(N=c2ssnc2Cl)c1	i	i	i	i	i	nt	nt	nt	nt
COC(=O)Cn1cc(C(=O)C(C)(C)C)c2ccccc21	i	i	i	i	i	nt	nt	nt	nt
CCOC(=O)c1sc(=S)n(-c2ccccc2)c1N	i	i	i	i	i	nt	nt	nt	nt
COC(=O)Cc1ccc(NC(=S)NCc2ccc(F)cc2)cc1	i	i	i	i	i	nt	nt	nt	nt
O=C(NCCO)Nc1ccc2nsnc2c1	i	i	i	i	i	nt	nt	nt	nt
CCS(=O)(=O)c1nn2c(N)c(/C=C3/C=CC(=O)C(OC)=C3)c(=O)nc2s1	i	i	i	28*	i	i	i	i	63*
SMILES	MrgX1 ag	RGS4 inh	MrgX1 antagonist	MrgX1 allo act	RGS4 pot	MrgX1 allo conf	HEK293 Ca flux	HEK293 Ca counter	HEK293 Ca cntr2
O=C(Nc1ccc(-n2cnnn2)cc1)C(c1ccccc1)c1ccccc1	i	i	i	i	i	nt	nt	nt	nt
C=C[C@@](C)(O)CC[C@@H]1[C@@]2(C)CCCC(C)(C)[C@@H]2CC[C@@]1(C)O	i	i	i	i	i	nt	nt	nt	nt
CC(=O)Nc1ccc(NC(=O)c2ccc(N(C)S(=O)(=O)c3ccc(C)cc3)cc2)cc1	i	i	i	i	i	nt	nt	nt	nt
c1ccc(-c2cc3c(N4CCCCC4)ncnc3s2)cc1	i	i	i	8.9*	i	i	i	i	i
CCN=C1SC(C(=O)Nc2cccc(Cl)c2)CC(=O)N1CC (stereo not drawn)	i	i	i	i	i	nt	nt	nt	nt
Cc1ccc2nnnc(-c3ccccc3)c2c1	i	i	i	i	i	nt	nt	nt	nt
OC(CN1CCCCC1)Cn1c2ccc(Cl)cc2c2cc(Cl)ccc21 (stereo not drawn)	i	i	i	6.7*	i	i	i	i	i
Cc1c(C)n(CC(O)CN2C(=O)c3ccccc3S2(=O)=O)c2ccccc12 (stereo not drawn)	i	i	i	10*	i	i	i	i	i
Cc1ccc(CN2CCN(C3CCOCC3)CC2CCO)cc1 (stereo not drawn)	i	i	i	8.9*	i	i	i	i	i
CC1(C)c2ccccc2-c2nc3ccccc3cc2C1O (stereo not drawn)	i	i	i	9.6*	i	i	i	i	i
C/C(=N\NC(=O)c1ccc(Cl)c(S(=O)(=O)Nc2ccccc2Cl)c1)c1ccncc1	i	i	i	21*	i	i	i	i	i
Cc1ccccc1Nc1nc(N)nc(CN2CCN(Cc3ccc4c(c3)OCO4)CC2)n1	i	i	i	8*	i	i	i	i	i
Cc1ccc(CC(=O)Nc2ccccc2-c2ccccc2)cc1C	i	i	i	21*	i	i	i	i	i
Cc1cccc(C(=O)N[C@H](C(=O)Nc2nccs2)C(C)C)c1	i	i	i	24*	i	i	i	i	i
Cc1ccc(S(=O)(=O)Nc2ccc3c(c2)OCCO3)c(C)c1NS(C)(=O)=O	i	i	i	i	i	nt	nt	nt	nt
Cc1ccc(C)c(N(CC(=O)NCC2CCCO2)C(=O)CCC(=O)Nc2nccs2)c1 (stereo not drawn)	i	i	i	i	i	nt	nt	nt	nt
